# Data published in PubChem BioAssay AID623952 (Vanderbilt High Throughput Screening Facility, 2012).
# Molecular target: G protein-activated inward rectifier potassium channel 2 (Homo sapiens) + G protein-activated inward rectifier potassium channel 1 (Homo sapiens) (UniProt P48051+P48549)
# Experiment: GIRK1/2 activators in cells lacking mGlu8, dose response, minus mGlu8, HEK-293 hGIRK1/2, thallium flux (AID 623952)
# Details: HEK-293 hGIRK1/2, thallium flux FluoZin-2 fluorescence
# How it was run: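 Assay system: HEK-293 cells with stable human GIRK1/2 channel expression; Incubation: dye loading ~60 min room temperature, compound 4 min pre-stimulus; Read-out basis: Vehicle-corrected F/F0 slope, four-parameter logistic fit; Technique: FluoZin-2 fluorescence thallium flux; Reagent: thallium stimulus plus EC20 glutamate.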
# Chain of G protein-activated inward rectifier potassium channel 2 (Homo sapiens) + G protein-activated inward rectifier potassium channel 1 (Homo sapiens) (P48051 whole entry, looked up): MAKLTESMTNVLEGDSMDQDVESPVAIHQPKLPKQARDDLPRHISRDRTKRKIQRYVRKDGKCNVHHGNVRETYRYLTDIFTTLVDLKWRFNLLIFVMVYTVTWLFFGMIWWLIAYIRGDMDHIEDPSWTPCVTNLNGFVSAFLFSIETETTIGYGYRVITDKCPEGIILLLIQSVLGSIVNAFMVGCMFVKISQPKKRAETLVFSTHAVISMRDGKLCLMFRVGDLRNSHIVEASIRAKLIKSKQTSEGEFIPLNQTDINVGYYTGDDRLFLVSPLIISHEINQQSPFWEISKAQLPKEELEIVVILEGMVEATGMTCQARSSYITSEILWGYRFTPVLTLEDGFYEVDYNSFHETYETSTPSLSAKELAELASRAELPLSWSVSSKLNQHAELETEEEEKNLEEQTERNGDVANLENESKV
# Chain of G protein-activated inward rectifier potassium channel 2 (Homo sapiens) + G protein-activated inward rectifier potassium channel 1 (Homo sapiens) (P48549 whole entry, looked up): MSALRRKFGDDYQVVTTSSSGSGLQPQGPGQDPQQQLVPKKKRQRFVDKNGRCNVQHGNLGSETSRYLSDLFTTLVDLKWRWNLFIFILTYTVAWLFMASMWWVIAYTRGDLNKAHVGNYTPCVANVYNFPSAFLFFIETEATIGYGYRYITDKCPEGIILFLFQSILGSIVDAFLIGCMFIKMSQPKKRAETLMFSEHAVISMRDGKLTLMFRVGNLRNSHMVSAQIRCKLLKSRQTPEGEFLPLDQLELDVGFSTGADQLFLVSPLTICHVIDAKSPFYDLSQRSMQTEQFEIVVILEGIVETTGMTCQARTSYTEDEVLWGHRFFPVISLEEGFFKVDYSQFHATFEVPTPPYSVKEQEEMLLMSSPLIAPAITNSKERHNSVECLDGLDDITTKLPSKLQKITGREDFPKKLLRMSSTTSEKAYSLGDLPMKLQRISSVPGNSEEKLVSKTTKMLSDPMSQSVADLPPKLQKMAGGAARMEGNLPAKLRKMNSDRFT
row,EC50,SMILES
1,1.69 µM,Cc1cc(NC(=O)Nc2ccccc2)n(-c2ccccc2)n1
2,0.7 µM,Cc1ccc(-c2nnn(CC(=O)NC3CC4CCC3C4)n2)cc1 (centres undefined)
3,0.799 µM,Cc1ccc(NC(=O)Cc2ccccc2Cl)cc1S(=O)(=O)N(C)C
4,0.25 µM,CCOc1ccccc1Nc1nnc(Cc2ccccc2Cl)c(=O)[nH]1
